Measured values published in ChEMBL document CHEMBL3593210, “Pentamidine analogs as inhibitors of [(3)H]MK-801 and [(3)H]ifenprodil binding to rat brain NMDA receptors” (Bioorg Med Chem, 2015).

Tests used:
[1] = molecular target: Glutamate NMDA receptor (Rattus norvegicus) (UniProt P35439+Q00959+Q00960+Q00961+Q62645+Q8VHN2+Q9R1M7); assay: Ratio of IC50 for displacement of [3H]-MK-801 from rat cortical membranes NMDA receptor in presence of 30 uM spermine to IC50 for displacement of [3H]-MK-801 from rat cortical membranes NMDA receptor in absence of 30 spermine
In short: (§1)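 Membranes from rat frontoparietal cortex and hippocampus, prepared in 50 mM Tris acetate pH 7.0. 5 nM [3H]MK-801 was incubated with membranes (~1 mg wet tissue) for 3 h at 23 °C in 10 mM Tris acetate pH 7.0 with 10 µM glutamate and glycine, in triplicate, with or without 30 µM spermine. Compounds were tested at 3–4 concentrations. Nonspecific binding was set with 100 µM (S)-ketamine. Bound ligand was filtered and scintillation-counted. Spermine sensitivity = IC50 (with spermine)/IC50 (without).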

[2] = molecular target: Glutamate NMDA receptor; assay: Displacement of [3H]-MK-801 from rat cortical membranes NMDA receptor by beta counting analysis in presence of 30 uM spermine; in short: as §1
[3] = molecular target: Glutamate NMDA receptor; assay: Displacement of [3H]-MK-801 from rat cortical membranes NMDA receptor by beta counting analysis in absence of spermine; in short: as §1
[4] = molecular target: Glutamate NMDA receptor; assay: Displacement of [3H]-ifenprodil from rat cortical membranes NMDA receptor by beta counting analysis in absence of spermine

Row | SMILES | Ratio IC50 [1] | IC50 [2] [µM] | IC50 [3] [µM] | IC50 [4] [µM]
1 | N=C(N)c1ccc(NC(=O)CCCC(=O)Nc2ccc(C(=N)N)cc2)cc1 | 2.81 | 675 | 230 | 54.5
2 | c1cc(N2CCN(c3ccc(C4=NCCN4)cc3)CC2)ccc1C1=NCCN1 | 15.1 | 106 | 6.43 | 
3 | c1cc(N2CCCN(c3ccc(C4=NCCCN4)cc3)CC2)ccc1C1=NCCCN1 | 11.7 | 143 | 12.8 | 
4 | N=C(NC1CC1)c1ccc(N2CCCN(c3ccc(C(=N)NC4CC4)cc3)CC2)cc1 | 19.9 | 212 | 11.2 | 
5 | CN(CCN(C)c1ccc(C(=N)N)cc1)c1ccc(C(=N)N)cc1 | 20.9 | 54.5 | 2.71 | 16.9
6 | N=C(N)c1ccc(NC(=O)CCCCC(=O)Nc2ccc(C(=N)N)cc2)cc1 | 3.46 | 437 | 165 | 
7 | CN(CCCN(C)c1ccc(C(=N)N)cc1)c1ccc(C(=N)N)cc1 | 14.7 | 24.7 | 1.84 | 31.2
8 | N=C(N)c1ccc(OCCCCOc2ccc(C(=N)N)cc2)cc1 |  |  | 17.7 | 
9 | N=C(N)c1ccc(NC(=O)c2ccc(C(=O)Nc3ccc(C(=N)N)cc3)cc2)cc1 | 0.96 | 52.9 | 53.9 | 
10 | NCCCCCCCCc1ccc(CCCCN)s1 | 15.1 | 6.1 | 0.52 | 49.3
11 | CCCC/N=C(/N)c1ccc(N2CCN(c3ccc(/C(N)=N\CCCC)cc3)CC2)cc1 | 16 | 139 | 10.3 | 
12 | N=C(N)c1ccc(NC(=O)c2ccc(C(=O)Nc3ccc(C(=N)N)cc3)o2)cc1 | 1.01 | 153 | 152 | 
13 | CN(CCNc1ccc(C(=N)N)cc1)c1ccc(C(=N)N)cc1 | 30.2 | 85.3 | 3.18 | 7.14
14 | CCN(CCNc1ccc(C(=N)N)cc1)c1ccc(C(=N)N)cc1 | 19.3 | 48.1 | 2.61 | 13
15 | N=C(N)c1ccc(C(=O)NCCCCNC(=O)c2ccc(C(=N)N)cc2)cc1 |  | > 1000 | > 1000 | 
16 | N=C(N)c1ccc(NC(=O)c2cccc(C(=O)Nc3ccc(C(=N)N)cc3)c2)cc1 | 0.97 | 36.7 | 42.3 | 

Row | SMILES | Ratio IC50 [1] | IC50 [2] [µM] | IC50 [3] [µM] | IC50 [4] [µM]
17 | N=C(N)c1ccc(-c2ccc(-c3nc4ccc(C(=N)N)cc4[nH]3)s2)cc1 | 4.14 | 13.4 | 3.21 | 
18 | CC(C)(C)/N=C(\N)c1ccc(N2CCCN(c3ccc(/C(N)=N/C(C)(C)C)cc3)CC2)cc1 | 16.8 | 562 | 34.6 | 
19 | N=C(N)c1ccc(OCCCOc2ccc(C(=N)N)cc2)cc1 [PROPAMIDINE] |  |  | 5.54 | 
20 | N=C(N)c1ccc(NCCCCCCNc2ccc(C(=N)N)cc2)cc1 | 5.26 | 23.9 | 4.37 | 
21 | N=C(N)c1ccc(NC(=O)CCCCCCCCCCC(=O)Nc2ccc(C(=N)N)cc2)cc1 | 2.98 | 27.7 | 9.63 | 
22 | N=C(N)c1ccc(C(=O)Nc2cccc(NC(=O)c3ccc(C(=N)N)cc3)n2)cc1 | 1.85 | 233 | 125 | 
23 | c1cc(N2CCN(c3ccc(C4=NCCCN4)cc3)CC2)ccc1C1=NCCCN1 | 13.6 | 264 | 23.8 | 
24 | NC(N)=NCCCCN=C(N)N [ARCAINE] |  | 196 | 4.6 | 24.4
25 | N=C(N)c1ccc(-c2ccc(-c3ccc(-c4ccc(C(=N)N)o4)s3)s2)o1 | 4.26 | 11.7 | 5.01 | 
26 | N=C(N)c1ccc(-c2ccc(-c3ccc(C(=N)N)cc3)s2)cc1 | 2.61 | 17.7 | 6.68 | 
27 | NCCCCCCCCCCCCN | 32.9 | 245 |  | 960
28 | N=C(N)c1ccc(-c2ccc(-c3ccc(C(=N)N)cc3)c(F)c2)cc1 | 4.63 | 34.2 | 9.9 | 
29 | C/N=C(\N)c1ccc(-c2ccc(-c3ccc(/C(N)=N/C)cc3)o2)cc1 | 3.47 | 24 | 6.97 | 
30 | N=C(N)c1ccc(NCCCCCCCNc2ccc(C(=N)N)cc2)cc1 | 5.37 | 25.4 | 4.67 | 
31 | N=C(N)c1ccc(NC(=O)CCCCCCCC(=O)Nc2ccc(C(=N)N)cc2)cc1 | 4.25 | 111 | 26.5 | 
32 | CC(C)/N=C(\N)c1ccc(N2CCCN(c3ccc(/C(N)=N/C(C)C)cc3)CC2)cc1 | 25.3 | 389 | 17.7 | 
